Source: the M2OR odorant receptor database

How the values were obtained:
Settings in all cases: stereoisomer not certain
UniProt Q924H8 = biological target: T1, UniProt Q924H8
T1 sequence (whole entry): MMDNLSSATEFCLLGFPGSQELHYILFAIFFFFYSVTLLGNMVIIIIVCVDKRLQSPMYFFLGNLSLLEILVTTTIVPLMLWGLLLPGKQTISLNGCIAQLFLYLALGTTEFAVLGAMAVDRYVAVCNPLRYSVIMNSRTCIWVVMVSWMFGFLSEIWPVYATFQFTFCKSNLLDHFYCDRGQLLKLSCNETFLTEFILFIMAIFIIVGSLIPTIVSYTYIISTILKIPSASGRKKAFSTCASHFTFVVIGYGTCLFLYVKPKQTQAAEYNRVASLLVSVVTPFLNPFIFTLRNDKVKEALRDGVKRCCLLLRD
Summary of the method: (§1)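 Whether a receptor–molecule pair is responsive (active) rests on the original authors' judgment that its measured signal was statistically different from baseline. Pairs without that judgment are non-responsive (inactive). Sources used varied assay methods, commonly transient luciferase assays in mammalian cell lines.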

UniProt Q924X8 = biological target: T2, UniProt Q924X8
T2 sequence (whole entry): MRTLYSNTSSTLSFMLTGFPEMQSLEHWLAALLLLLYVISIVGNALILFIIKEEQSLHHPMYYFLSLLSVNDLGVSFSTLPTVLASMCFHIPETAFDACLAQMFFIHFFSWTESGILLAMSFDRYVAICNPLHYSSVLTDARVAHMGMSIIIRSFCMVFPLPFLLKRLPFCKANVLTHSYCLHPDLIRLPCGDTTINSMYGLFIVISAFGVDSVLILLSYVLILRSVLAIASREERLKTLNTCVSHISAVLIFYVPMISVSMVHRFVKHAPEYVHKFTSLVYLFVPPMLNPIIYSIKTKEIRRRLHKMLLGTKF
Summary of the method: as §1

UniProt Q99NH4 = biological target: T3, UniProt Q99NH4
T3 sequence (whole entry): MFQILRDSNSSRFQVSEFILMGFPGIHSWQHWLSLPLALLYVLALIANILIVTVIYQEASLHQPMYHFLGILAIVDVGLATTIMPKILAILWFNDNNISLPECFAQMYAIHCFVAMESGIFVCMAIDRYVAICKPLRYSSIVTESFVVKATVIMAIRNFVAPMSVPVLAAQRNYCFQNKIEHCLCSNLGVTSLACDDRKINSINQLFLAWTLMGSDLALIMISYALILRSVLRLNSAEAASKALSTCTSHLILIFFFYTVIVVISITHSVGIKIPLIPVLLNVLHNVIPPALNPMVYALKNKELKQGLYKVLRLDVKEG
Summary of the method: as §1

UniProt Q9EPN9 = biological target: T4, UniProt Q9EPN9
T4 sequence (whole entry): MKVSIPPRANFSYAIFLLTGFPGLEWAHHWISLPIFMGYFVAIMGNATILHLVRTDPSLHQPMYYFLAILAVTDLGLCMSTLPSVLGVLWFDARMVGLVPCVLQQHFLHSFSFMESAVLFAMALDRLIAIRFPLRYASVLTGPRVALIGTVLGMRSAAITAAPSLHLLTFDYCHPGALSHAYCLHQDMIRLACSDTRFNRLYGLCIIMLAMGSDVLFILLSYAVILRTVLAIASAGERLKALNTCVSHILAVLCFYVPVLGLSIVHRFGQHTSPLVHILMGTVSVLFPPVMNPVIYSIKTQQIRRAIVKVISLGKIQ
Summary of the method: as §1

UniProt Q9R0K2 = biological target: UniProt Q9R0K2
Sequence of UniProt Q9R0K2 (Q9R0K2 as listed by the source): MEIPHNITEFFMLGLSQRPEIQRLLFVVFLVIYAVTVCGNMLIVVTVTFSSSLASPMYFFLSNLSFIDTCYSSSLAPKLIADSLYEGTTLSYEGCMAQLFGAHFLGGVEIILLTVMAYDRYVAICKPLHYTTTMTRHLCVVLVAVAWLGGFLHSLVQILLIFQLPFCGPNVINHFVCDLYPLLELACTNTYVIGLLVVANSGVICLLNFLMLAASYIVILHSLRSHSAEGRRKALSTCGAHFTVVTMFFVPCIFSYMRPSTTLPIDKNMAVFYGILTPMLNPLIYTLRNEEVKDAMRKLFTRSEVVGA
Summary of the method: as §1

UniProt Q9WU86 = biological target: T5, UniProt Q9WU86
T5 sequence (whole entry): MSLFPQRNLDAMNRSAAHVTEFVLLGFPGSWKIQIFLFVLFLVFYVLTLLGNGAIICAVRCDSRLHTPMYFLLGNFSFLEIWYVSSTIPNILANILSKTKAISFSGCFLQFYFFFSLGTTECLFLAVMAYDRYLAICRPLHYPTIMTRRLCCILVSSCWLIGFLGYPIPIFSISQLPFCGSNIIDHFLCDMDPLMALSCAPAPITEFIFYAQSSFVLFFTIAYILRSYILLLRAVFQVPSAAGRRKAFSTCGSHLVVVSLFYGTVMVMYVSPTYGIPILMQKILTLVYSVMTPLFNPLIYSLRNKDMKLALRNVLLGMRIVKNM
Summary of the method: as §1

UniProt Q9WU94 = biological target: T6, UniProt Q9WU94
T6 sequence (whole entry): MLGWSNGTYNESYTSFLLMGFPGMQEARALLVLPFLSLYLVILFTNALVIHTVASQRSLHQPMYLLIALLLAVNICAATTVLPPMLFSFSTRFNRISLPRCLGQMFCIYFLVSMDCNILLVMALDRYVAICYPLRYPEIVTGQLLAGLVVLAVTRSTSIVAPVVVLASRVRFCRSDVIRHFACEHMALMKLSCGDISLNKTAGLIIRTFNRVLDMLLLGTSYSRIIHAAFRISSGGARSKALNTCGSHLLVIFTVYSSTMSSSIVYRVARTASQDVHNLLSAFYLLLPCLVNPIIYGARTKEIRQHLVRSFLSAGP
Summary of the method: as §1

UniProt Q9WVD7 = biological target: T7, UniProt Q9WVD7
T7 sequence (whole entry): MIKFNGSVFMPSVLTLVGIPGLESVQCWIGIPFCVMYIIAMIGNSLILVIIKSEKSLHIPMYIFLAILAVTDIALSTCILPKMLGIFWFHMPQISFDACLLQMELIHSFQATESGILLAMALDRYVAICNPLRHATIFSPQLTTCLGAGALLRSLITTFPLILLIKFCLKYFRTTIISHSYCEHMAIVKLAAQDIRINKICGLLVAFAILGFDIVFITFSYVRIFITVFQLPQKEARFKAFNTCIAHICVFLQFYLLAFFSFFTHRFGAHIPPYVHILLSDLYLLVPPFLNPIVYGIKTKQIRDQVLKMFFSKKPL
Summary of the method: as §1

Measured: odorant receptor agonist call;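 further: active if original authors judged signal statistically different from baseline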

CCCCC(=O)O
inactive: all assays above

CCCCCCCO
inactive: all assays above

CCc1ncc(C)nc1CC
inactive: UniProt Q924H8

O=C([O-])CCCCCCC(=O)[O-].[H+].[H+]
active: UniProt Q924X8
inactive: UniProt Q924H8 | UniProt Q99NH4 | UniProt Q9WU94 | UniProt Q9WVD7

OCCc1ccccc1
inactive: UniProt Q924H8

CCCCCCCCO
active: UniProt Q9WVD7
not listed: UniProt Q99NH4
inactive: all other assays above

CCCCCCO
inactive: all assays above

CC(=O)OCCc1ccccc1
inactive: UniProt Q924H8

C=C(C)C1CCC(C)C(=O)C1 (stereo not drawn)
inactive: UniProt Q924H8 | UniProt Q9EPN9 | UniProt Q9R0K2 | UniProt Q9WU86

O=C([O-])CCCCCCCC(=O)[O-].[H+].[H+]
inactive: UniProt Q924H8 | UniProt Q99NH4 | UniProt Q9WVD7
active: UniProt Q924X8 | UniProt Q9WU94

O=C(O)C1CCC1
inactive: UniProt Q924H8

O=C(O)CCCCCBr
inactive: UniProt Q924H8 | UniProt Q99NH4 | UniProt Q9WU94
active: UniProt Q924X8 | UniProt Q9WVD7

COc1ccccc1
inactive: UniProt Q924H8

CCCCCC=CCCC=O
inactive: UniProt Q924H8

CC(=O)C=CC1=C(C)CCCC1(C)C
inactive: UniProt Q924H8

CCCCCCCCCCO
inactive: UniProt Q924H8 | UniProt Q99NH4 | UniProt Q9EPN9 | UniProt Q9R0K2 | UniProt Q9WU86

O=C1Cc2ccccc2O1
inactive: UniProt Q924H8 | UniProt Q9EPN9 | UniProt Q9R0K2 | UniProt Q9WU86

O=C(O)CCCCCCCCC(=O)O
inactive: UniProt Q924H8 | UniProt Q99NH4

CSSCc1ccco1
inactive: UniProt Q924H8

CCCCOC=O
inactive: UniProt Q924H8 | UniProt Q9EPN9 | UniProt Q9R0K2 | UniProt Q9WU86
